Screening data: PubChem BioAssay, several laboratories
Most compounds without a hit are left out; they make up all but 12% or so of the library.
Autophagy mod = alters autophagy in cells. MEF GFP-LC3 puncta imaging; test concentration mostly 10 µM. calls only at 10 µM (by protocol). hit rate 0.98% among 190,000. AID 463193;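 active = percentage of spot-positive cells more than 3 SD above its plate mean, without a fluorescence outlier flag or 80% toxicity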
MT stabilize HCS = microtubule stabilizers in HeLa cells. hit rate 0.83% among 200,000. HeLa tubulin immunostaining HCS, 24 h; share of cells brighter than vehicle mean+2SD. % tubulin-high responders, % at 10 µM;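 active = plate Z-score above 3 for both tubulin-high and condensed-nucleus cell shares, with cell loss under 80%, at 10 µM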;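 note: anti alpha tubulin signal scored within the nucleus-defined area of each cell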
CHOP inh = inhibitors of CHOP induction in ER stress response; hit rate 3.8% among 220,000; AID 2732; inhibition, % at 10 µM; CHO-K1 CHOP-promoter luciferase, tunicamycin-induced, 15-18 h;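 active = compounds that reduced the stress-induced luciferase reporter signal by more than about 70% of percent inhibition, limit read from the data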
Lmaj promast = reduces viability of Leishmania major promastigotes; resazurin fluorescence viability; inhibition, % at 10 µM; hit rate 9% among 200,000; AID 1063; in the data active = inhibition above about 50%;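 note: promastigotes grown with compound for 44 hours at 28 °C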
Dynein cargo inh = blocks dynein driven cargo transport along microtubules; 3617.4 mouse cells, GR-EGFP nuclear translocation imaging; test concentration mostly 20 µM; stimulated with dexamethasone, 1 µM; active compounds read low; z-score, hits read low; hit rate 0.47% among 220,000;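 active = plate z-score of nuclear minus cytoplasmic receptor signal below a set negative limit, without overly bright fluorescence or cell loss, cut at about -3.5 in these data, passing the limit was not always enough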;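 note: z-score of nuclear minus cytoplasmic ring GR-EGFP intensity difference per well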
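Buffer or medium: tet-free, stripped-serum medium; reagent: dexamethasone at 1.0 µM final, 30 min; incubation: 48 h induction, 1 h compound, 30 min dex at 37 °C; measured by: formaldehyde fixation, Hoechst nuclear stain, 10x automated fluorescence imaging; read-out: nuclear-to-cytoplasmic GR-EGFP distribution per well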
b-catenin transl = beta-catenin nuclear translocation modulation | nuclear translocation activity, % at 5 µM | hit rate 0.3% among 190,000 | HeLa beta-catenin nuclear translocation, immunofluorescence imaging;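 active = nuclear translocation activity above 50% at 5 µM, with a well cell count of 50 or more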;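 note: per-cell ratio of nuclear to cytoplasmic median beta-catenin stain intensity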
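test system = HeLa cells, endogenous beta-catenin | dosing = single 5 µM dose plus 0.02–20 µM confirmation series | times = compound treatment 24 h, 37°C, 5% CO2 | technique = beta-catenin immunofluorescence imaging with DAPI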
Large screens that a line does not name were inactive.

CC1=C(C(=O)OC(C)C)C(c2ccccc2)NC(=S)N1C (centres undefined)	none
Cc1cccc(NC(=S)N/N=C/c2ccc([N+](=O)[O-])s2)c1	Lmaj promast 93 (no result: b-catenin transl)
Cc1ccc(N2CCN(CC(O)COc3cccc(C)c3)CC2)cc1 (centres undefined)	none (no result: Autophagy mod, MT stabilize HCS, Lmaj promast)
CN1CCN(CCCC(=O)c2ccc(C3CCCC3)cc2)CC1	Lmaj promast 97
Cn1ccc(C(=O)Nc2ccc(Br)cc2Br)n1	none
CC(C)CNC(=O)C1CCN(c2ccc(S(=O)(=O)N3CCOCC3)cc2)CC1	none
COCCn1c(SCC(=O)Nc2cc(C(C)(C)C)nn2-c2ccccc2)nc2ccccc2c1=O	Lmaj promast 54
CN1c2ccccc2C(C)(C)C12CC(CCl)=NO2 (centres undefined)	none
Cn1c(N/N=C/c2c[nH]c3ccccc23)nc2ccccc21	Lmaj promast 101
COC(=O)c1sc(NC(=O)c2cnccn2)c(C(=O)OC)c1C	none (no result: CHOP inh, b-catenin transl)
CCCCNS(=O)(=O)c1ccc2nc(SCC(=O)c3ccccc3OC)[nH]c2c1	Lmaj promast 99 (no result: b-catenin transl)
Cc1ccc(OCc2nc(-c3ccccn3)no2)c(Br)c1	none
Cc1noc(C)c1COc1ccc(CC(=O)NCc2ccccc2)cc1	MT stabilize HCS 20
COc1cc(Cl)cc2c1Sc1ccccc1/C2=C/CCN(C)C	Lmaj promast 59
COc1ccccc1N(CC(O)Cn1nc(C)cc1C)S(=O)(=O)c1ccccc1 (centres undefined)	none
CCC1=Nc2cc(C(=O)O)ccc2Sc2ccccc21	none
Cc1c(N(C(=O)c2ccccn2)C2(C(=O)NC3CCCCC3)CCCCC2)c(=O)n(-c2ccccc2)n1C	none
COc1ccc(-c2nnc(NC(=O)c3ccc(S(=O)(=O)N4CCc5ccccc5C4)cc3)o2)cc1	CHOP inh 71, Lmaj promast 99
O=C(Cn1cc(C(F)(F)F)ccc1=O)N/N=C/c1cccc(Cl)c1Cl	Lmaj promast 75
CN(C)CC1CCCCC1C1(O)c2ccccc2CSc2sccc21 (centres undefined)	Lmaj promast 100
COc1ccc(C(=O)c2ccc(OC)c3cccc(O)c23)cc1OC	none
CCc1ccccc1OCCCCCNCCO	Lmaj promast 92.5
COc1cccc(/C=C/C(=O)OCC(=O)Nc2ccc(S(=O)(=O)N3CCCC3)cc2)c1	Lmaj promast 68 (no result: b-catenin transl)
O=S(=O)(c1cccs1)N1CCN(CC(O)COc2cc(Cl)ccc2Cl)CC1 (centres undefined)	none
Cn1c(SCC(=O)N2CCOCC2)nc2sc3c(c2c1=O)CCCC3	none
COC(=O)/C(=C\c1cc(OC)c(OC)c(OC)c1)c1nc2ccccc2[nH]1	Lmaj promast 99
CCOC(=O)C1=C(C)NC(SCC(=O)Nc2nc(C)cs2)=C(C#N)C1c1cccs1 (centres undefined)	CHOP inh 74.5
Oc1ccccc1-c1nc(N2CCN(Cc3ccccc3)CC2)c2ccccc2n1	none
Cc1cc(C(=O)NCC(=O)OC(C(=O)Nc2cc(C(F)(F)F)ccc2Cl)c2ccccc2)ccc1[N+](=O)[O-] (centres undefined)	CHOP inh 82 (no result: b-catenin transl)
Nc1nc(SCC(=O)c2cccc([N+](=O)[O-])c2)n[nH]1	none
CC(NCc1cccc(OCc2ccccc2)c1)C(O)c1ccccc1 (centres undefined)	Lmaj promast 100
COc1ccccc1C(=O)Nc1ccc(S(=O)(=O)N2CCc3ccccc32)cc1	Lmaj promast 80 (no result: b-catenin transl)
CCCN(CCC)c1nc(NC2CCN(C(=O)OCC)CC2)nc(OC)n1	CHOP inh 72
Cc1ccc(-n2nnnc2SCC(=O)Nc2ccc3c(c2)COC3=O)cc1C	none
CC(C)CCn1nc(C(=O)Nc2nc3c(s2)CCCC3)c2ccccc2c1=O	Lmaj promast 64.7
CC(C)Cn1c(N)c(C(=O)CSc2nc3ccccc3c(=O)n2CCCN2CCOCC2)c(=O)n(C)c1=O	Autophagy mod active
COc1cc(O)sc1C=Nc1ccc(Cl)cc1Cl	none
Nc1cc(C(=O)O)ccc1Sc1ccccc1C(=O)O	none
C=CCNCCOCCOc1ccccc1-c1ccccc1	Lmaj promast 95
COc1cc(NC(=O)c2cccc3c2C(=O)N(Cc2cccnc2)C3)cc(OC)c1OC	none
Cc1cc(C)n(CC(=O)O)c(=O)c1[N+](=O)[O-]	none
